From PubChem BioAssay
CHRM4 antagonist: human M4 muscarinic receptor antagonists, primary screen, CHO cells, Fluo-8 calcium fluorescence; Muscarinic acetylcholine receptor M4 (Homo sapiens), P08173; CHO-hM4 cells, ACh EC80; inhibition, % at 3 µM; actives 0.73% (n = 360,000);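 active = inhibition above its plate's cutoff, the mean inhibition of sample wells plus 3 SD, cut at about 27% in these data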
M5 PAM: human M5 muscarinic receptor positive allosteric modulators, primary screen, CHO-K1 cells, Fluo-8 calcium fluorescence. activation, % at 3 µM. AID 624038, 2012. actives 0.3% (n = 360,000). CHO-K1 hM5, ACh EC20 PAM; 0% = ACh EC20, 100% = ACh EC100. Muscarinic acetylcholine receptor M5 (Homo sapiens), P08912;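 active = activation above the run cutoff, the mean activation of all test compounds plus 3 SD, cut at about 18% in these data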
Target sequence (P08912 whole entry, looked up): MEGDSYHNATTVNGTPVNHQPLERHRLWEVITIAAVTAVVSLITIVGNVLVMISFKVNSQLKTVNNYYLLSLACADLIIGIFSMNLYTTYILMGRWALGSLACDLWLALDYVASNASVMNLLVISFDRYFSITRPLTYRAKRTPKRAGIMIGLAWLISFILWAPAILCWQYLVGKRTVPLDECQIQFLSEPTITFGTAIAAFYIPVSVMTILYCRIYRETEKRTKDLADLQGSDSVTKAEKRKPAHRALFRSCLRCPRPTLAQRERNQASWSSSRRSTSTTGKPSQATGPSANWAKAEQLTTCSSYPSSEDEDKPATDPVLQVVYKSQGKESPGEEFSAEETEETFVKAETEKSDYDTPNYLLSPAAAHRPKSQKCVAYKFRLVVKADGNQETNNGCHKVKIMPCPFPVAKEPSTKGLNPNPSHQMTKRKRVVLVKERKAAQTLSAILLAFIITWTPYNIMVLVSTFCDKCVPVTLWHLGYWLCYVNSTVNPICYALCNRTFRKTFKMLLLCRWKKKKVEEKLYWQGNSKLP
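Probe or stimulus: acetylcholine, EC20 level; Assay system: human M5 receptor in CHO-K1 cells; Schedule: compound preincubation 140 s before EC20 acetylcholine addition; Technique: intracellular calcium via Fluo-8 fluorescence; Dosing: single-point, 3 µM nominal; Read-out basis: percent activation from peak-over-basal fluorescence ratio, scaled EC20-to-EC100 acetylcholine; Repeats: one well per compound, no replicates.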
CHRM5 agonist: human M5 muscarinic receptor agonists, primary screen, CHO-K1 cells, Fluo-8 calcium fluorescence; actives 0.19% (n = 360,000); activation, % at 3 µM; Muscarinic acetylcholine receptor M5 (Homo sapiens), P08912; CHO-K1 hM5 cells; 0% DMSO wells, 100% maximal acetylcholine response;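 active = activation above the run's mean over test compounds plus 3 SD, cut at about 23% in these data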;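 also: signal is peak over basal fluorescence ratio across the kinetic read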
M4 PAM: human M4 muscarinic receptor positive allosteric modulators, primary screen, CHO-K1 cells, Fluo-8 calcium fluorescence. Muscarinic acetylcholine receptor M4 (Homo sapiens), P08173. CHO-K1 hM4/Gqi5, ACh EC20; 0% = ACh EC20, 100% = maximal ACh. activation, % at 3 µM. actives 0.4% (n = 360,000). AID 624126, 2012;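 active = activation above its plate's cutoff, the mean activation of sample wells plus 3 SD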
M4 ag: human M4 muscarinic receptor agonists, primary screen, CHO-K1 cells, Fluo-8 calcium fluorescence; actives 0.14% (n = 360,000); Muscarinic acetylcholine receptor M4 (Homo sapiens), P08173; activation, % at 3 µM; CHO-K1 hM4/Gqi5; vehicle 0%, full acetylcholine response 100%;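 active = activation above the run mean over all test wells plus 3 SD, cut at about 32% in these data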;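 also: peak over basal fluorescence ratio per well then scaled between controls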
CHRM5 antagonist: human M5 muscarinic receptor antagonists, primary screen, CHO cells, Fluo-8 calcium fluorescence | inhibition, % at 3 µM | actives 0.59% (n = 360,000) | CHO-hM5 cells, ACh EC80;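 active = inhibition above a per-plate cutoff, the mean of that plate's test compounds plus 3 SD, cut at about 27% in these data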
Each line names hits and unclear results; the compound was inactive in the other large screens. Compounds with a hit are over-represented: about 1.8% of the library has one in this group of screens.

COc1cc(/C=C(/C#N)C(=O)NC(C)c2ccccc2)cc(OC)c1O (stereo unspecified)	M4 ag 32.9
COc1ccc(NC2=CC(=O)CC(c3ccc(C)cc3)C2)c(OC)c1 (stereo unspecified)	M4 PAM 23
CCN(CC)CCSC(=O)C(c1ccccc1)c1ccccc1	CHRM4 antagonist 96.0, CHRM5 antagonist 98.8
Cc1ccc(S(=O)(=O)NCCSc2nnnn2-c2ccc(C(N)=O)cc2)cc1	none
O=C(NCc1ccccc1)C(CCc1ccccc1)n1c(=O)c(-c2cc3ccccc3[nH]2)nc2ccccc21 (stereo unspecified)	none
COc1cccc(NS(=O)(=O)c2ccc(-n3cccn3)cc2)c1	CHRM4 antagonist 31
Cc1nn(CC(=O)N2CCc3ccccc32)c(C)c1S(=O)(=O)NC(C)(C)C	M4 PAM 16
COc1ccc(C2C(C#N)=C(N)Oc3cc(O)ccc32)cc1C (stereo unspecified)	CHRM5 agonist 24
O=C(O)c1cnc(-c2ccccc2)nc1Sc1ccc(Cl)cc1Cl	none
OC(CNC1CCCC1)COCCOc1ccc(Br)cc1 (stereo unspecified)	none
O=C(OC1CCCCC1=O)c1cccc(S(=O)(=O)N2CCOCC2)c1 (stereo unspecified)	none
COc1ccc(Cl)cc1-c1cc(C(=O)NCc2ccco2)[nH]n1	none
O=S(=O)(Cc1ccccc1)N1CCNCC1	none
CC(c1nccs1)N(C)C(=O)c1ccc(OC2CCN(CCc3ccccc3)CC2)cc1 (stereo unspecified)	CHRM4 antagonist 31, CHRM5 antagonist 36
O=C1C[C@@H](c2ccc(O)cc2)Oc2cc(O)cc(O)c21	none
O=C(Cc1cccnc1)N[C@@H]1CC[C@H](CCn2cc(Cc3ccccc3)nn2)O[C@@H]1CO	none
CCc1ccc2c(c1)cc(CN(C(=S)Nc1ccccc1)C1CC1)c1nnnn12	M4 PAM 32
CCC1CCCCN1C(=S)NC(=O)c1cccs1 (stereo unspecified)	none
CC1(O)C(c2ccccc2)=Nc2ccccc21 (stereo unspecified)	none
Cc1ccccc1S(=O)(=O)Cc1ccc(C(=O)NC2CCCCCC2)o1	M4 PAM 15.3
CC(=O)c1ccc(N2CCN(c3ccccc3O)CC2)c([N+](=O)[O-])c1	CHRM5 antagonist 31
CCOC(=O)N1CCN(c2ncnc3c2[nH]c2ccc(F)cc23)CC1	none
CC(C)c1cc(C(=O)NCc2ccc(F)cc2)c(N)s1	M5 PAM 18
O=C1c2ccccc2-c2onc3ccc(NCc4ccco4)c1c23	none
COc1cc(C(=O)OCC(=O)Nc2ccc3c(c2)OC(F)(F)O3)ccc1OCc1c(C)noc1C	M5 PAM 32.5
CCC1CCc2c(sc(NC(=O)c3cnccn3)c2C(N)=O)C1 (stereo unspecified)	none
CC(C)[C@H](NC(=O)C1CCN(S(=O)(=O)c2ccccc2)CC1)C(=O)NCc1ccccc1	M4 PAM 15
CCc1nc2c(OCc3ccc(OC)cc3)cccn2c1N(C)C(=O)C(C)C	none
CC(C)C(=O)NCCn1ccc2ccccc21	M4 PAM 30
COc1ccc(-c2csc(NC(=S)NC(=O)c3ccc4ccccc4c3)n2)cc1OC	M5 PAM 18
N=C1/C(=C\c2coc3ccccc3c2=O)C(=O)N=C2SC(c3ccncc3)=NN12	CHRM4 antagonist 28, CHRM5 agonist 65, M4 ag 41, CHRM5 antagonist 51
CCOc1ccc(C2C(C#N)=C(N)Oc3cc(C)n(Cc4ccco4)c(=O)c32)cc1OC (stereo unspecified)	none
CCOc1ccc(CCNS(=O)(=O)c2cc3c(cc2C)NC(=O)CO3)cc1OCC	none
Cc1c(Cl)cccc1NC(=S)NCC1COc2ccccc2O1 (stereo unspecified)	CHRM5 antagonist 39
O=C(NNC(=O)c1cccs1)c1ccco1	M5 PAM 21.5
CCOC(=O)C(C)(C)n1nnc(-c2ccc([N+](=O)[O-])cc2)n1	none
CCN1/C(=C/c2ccc3cc(C)cc(C)c3[n+]2CC)Sc2cc(C)ccc21	CHRM5 antagonist 31
O=C(NCc1ccco1)c1cccc(NS(=O)(=O)c2ccccc2F)c1	M5 PAM 18.8
Cc1cccc(N2CCN(C(=O)c3ccc(NS(=O)(=O)c4c(C)noc4C)cc3)CC2)c1C	none
c1ccc(CNc2ncnc3sccc23)cc1	CHRM5 antagonist 40
OC[C@H]1O[C@@H](n2cnc3c(NCc4ccco4)ncnc32)[C@H](O)[C@@H]1O	CHRM5 agonist 45.0
COc1ccccc1C(CNC(=O)c1cccc(S(=O)(=O)N2CCCc3ccccc32)c1)N(C)C (stereo unspecified)	CHRM5 antagonist 67
Cc1cc(C)c(C#N)c(SCC(=O)c2cccs2)n1	CHRM4 antagonist 37, M4 PAM 75
Cc1ccc(S(=O)(=O)N2CCOCC2)cc1NC(=O)COC(=O)C1CCC1	none
O=S(=O)(c1cccs1)N1CCN(c2ccnc3cc(Cl)ccc23)CC1	CHRM4 antagonist 100
O=C(COC(=O)C1(c2ccccc2)CC1)NNC(=O)c1ccccc1F	none
CC1(C(=O)NS(=O)(=O)Cc2ccccc2)CCN1C(=O)C1(c2ccc(Cl)cc2)CC1 (stereo unspecified)	none
CCNc1nc(NCC)n2c(SCC(=O)Nc3ccc(C(F)(F)F)cc3[N+](=O)[O-])nnc2n1	none
CC(C)c1ccc(NC2CCCN(C(=O)CCN3CCCC3=O)C2)cc1 (stereo unspecified)	none
Cc1cc(NC(=O)CN(C)CC(=O)Nc2ccc(Cl)cc2)no1	none
Cc1cccc(SCC(=O)Nc2ccc3c(c2)OCCO3)c1	none
CCN(CC)c1ccc2nc3ccc(N)cc3[n+](-c3ccccc3)c2c1	none
CCCCCCC(=O)NNC(=O)CC(=O)Nc1ccccc1C(=O)O	M4 PAM 46
CCOc1cccc(C2C(C(=O)c3cccs3)=C(O)C(=O)N2Cc2cccnc2)c1 (stereo unspecified)	M5 PAM 29
Cn1c(N)c(C(=O)COC(=O)Cc2ccsc2)c(=O)n(C)c1=O	M4 PAM 22
COCCNc1ncnc2c1ncn2[C@H]1CN(Cc2cc(OC)c(OC)c(OC)c2)C[C@@H](CO)O1	none
Cc1ccc2nc(CCCc3nc4ccc(C)cc4[nH]3)[nH]c2c1	none
CC(C)CCN1CCN(C2CCN(c3ccccc3)CC2)CC1CCO (stereo unspecified)	none
CCOC(=O)CC1=Nc2ccccc2NC(=O)C1	CHRM4 antagonist 27
CC(C)n1c(=O)c2ccccc2n1C(=O)c1ccccc1	none
Cc1cc(C)nc(NS(=O)(=O)c2ccc(NC(=O)c3cccc(N4C(=O)CCC4=O)c3)cc2)n1	M4 PAM 25
